From ChEMBL document CHEMBL3393058 (Eur J Med Chem, 2014) come the findings set out here.

The species named for series [1] is Homo sapiens. The series is described as follows: Selectivity index, 1 - (inhibition of PRL3/inhibition of VHR) at 50 uM.
The species entered for series [2] is Homo sapiens. The series can be described thus: Selectivity index, 1 - (inhibition of PRL3/inhibition of PTP1B) at 50 uM.
For series [3], the species on record is Homo sapiens. The series can be described thus: Selectivity index, 1 - (inhibition of PRL3/inhibition of TCPTP) at 50 uM.
Series [4] concerns HEK293. The series can be described thus: Cytotoxicity against human HEK293 cells expressing human PRL-3 at 50 to 75 uM after 16 hrs by MTT assay. The class given is cell-based. The following applies: hek293, 16 h. Summed up:
(§1)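 Tetracycline-induced stable HEK293 Flp-In T-REx lines (PRL-1, PRL-2, PRL-3 or empty vector) were seeded at 10000 cells/well. After 24 h, compound or DMSO was added for 16 h. MTT was then added in fresh medium for 4 h at 37 °C, formazan dissolved in DMSO, and A570 read. Data were normalized to DMSO vehicle, run in triplicate in ≥2 independent experiments, with two-sided t-test versus vehicle.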

For series [5], the system named is HEK293. The series is described as follows: Cytotoxicity against human HEK293 cells expressing human PRL-1 at 50 to 75 uM after 16 hrs by MTT assay. The class given is cell-based. The following applies: hek293, 16 h. Summed up: as §1
Series [6] deals with HEK293. The series is described as follows: Cytotoxicity against human HEK293 cells expressing human PRL-2 at 50 to 75 uM after 16 hrs by MTT assay. It counts as cell-based. The following applies: hek293, 16 h. Summed up: as §1
A short description of series [7]: Solubility in buffer assessed as light scattering. The class given is physicochemical. Summed up: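 Light scattering of compounds in phosphatase assay buffer was measured by nephelometry against a buffer blank, across the concentration range used for IC50 determination.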
The target of series [8] is T1, Protein tyrosine phosphatase type IVA 3 (Homo sapiens, UniProt O75365). The series is described as follows: Inhibition of PRL3 (unknown origin) using DiFMUP as fluorogenic phosphate substrate assessed as DiFMUP dephosphorylation.
T1 sequence (O75365 whole entry): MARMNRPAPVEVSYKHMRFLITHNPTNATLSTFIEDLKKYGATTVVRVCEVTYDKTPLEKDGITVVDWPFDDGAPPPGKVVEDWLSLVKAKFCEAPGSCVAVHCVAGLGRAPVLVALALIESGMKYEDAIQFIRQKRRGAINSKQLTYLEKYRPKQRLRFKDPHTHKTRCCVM
Series [9] has as its target T1, Protein tyrosine phosphatase type IVA 3. The following applies: HEK293, 75 uM.
For series [10], the target named is T2, Protein tyrosine phosphatase type IVA 1 (Homo sapiens, UniProt Q93096).
T2 sequence (Q93096 whole entry): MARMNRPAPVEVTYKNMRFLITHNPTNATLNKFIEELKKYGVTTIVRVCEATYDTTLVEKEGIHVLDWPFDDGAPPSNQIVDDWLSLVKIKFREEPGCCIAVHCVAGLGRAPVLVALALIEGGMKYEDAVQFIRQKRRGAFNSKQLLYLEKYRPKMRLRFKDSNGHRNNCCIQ
The series is described as follows: Inhibition of PRL1 (unknown origin) using DiFMUP as fluorogenic phosphate substrate assessed as DiFMUP dephosphorylation.

Series [11] addresses T3, Protein tyrosine phosphatase type IVA 2 (Homo sapiens, UniProt Q12974).
T3 sequence (Q12974 whole entry): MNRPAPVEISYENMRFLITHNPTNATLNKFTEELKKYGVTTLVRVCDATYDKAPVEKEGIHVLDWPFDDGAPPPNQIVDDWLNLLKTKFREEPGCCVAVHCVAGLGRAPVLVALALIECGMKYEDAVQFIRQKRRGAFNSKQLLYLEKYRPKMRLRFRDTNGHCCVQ
The series can be described thus: Inhibition of PRL2 (unknown origin) using DiFMUP as fluorogenic phosphate substrate assessed as DiFMUP dephosphorylation.

The nature of series [12]: Drug localization in plasma membrane of HEK293 cells transfected with mKate-PRL-3 at 50 uM incubated for 30 mins by confocal microscopy. The class given is ADME. As to conditions: human, hek293, 0.5 h. The essentials: (§2)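 HEK293 cells were transfected with 0.1 μg mKate-PRL-3 18 h before imaging. Confocal imaging used a 63× oil objective, with mKate excited at 561 nm and compound at 405 nm.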

Series [13] is described as follows: Drug localization in inner membrane compartments of HEK293 cells transfected with mKate-PRL-3 at 50 uM incubated for 30 mins by confocal microscopy. As to conditions: human, hek293, 0.5 h. It counts as ADME. Summed up:
as §2

Series [14] concerns HEK293. The series is described as follows: Cytotoxicity against human HEK293 cells expressing empty vector at 75 uM after 16 hrs by MTT assay. The class given is cell-based. As to conditions: hek293, 16 h. The essentials: as §1
The target of series [15] is T1, Protein tyrosine phosphatase type IVA 3. As to conditions: HEK293, 12 uM.
For series [16] the target is unchanged. The following applies: HEK293, 50 uM.
For series [17] the target is unchanged. As to conditions: HEK293, 50 uM. The source holds these as a separate data set.
The test system of series [18] is HEK293. The series can be described thus: Effect on cell proliferation of human HEK293 cells expressing empty vector at 50 uM after 1 to 9 days by MTT assay. The class given is cell-based. As to conditions: hek293, 50 µM. The essentials:
(§3)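 Stable HEK293 lines (PRL-3 or empty vector) were seeded at 1500 cells/well in tetracycline-containing growth medium. Compound or DMSO vehicle was added immediately after seeding. On each indicated day, MTT was added for 4 h at 37 °C, formazan dissolved in DMSO, and absorbance read at 570 nm, in triplicate.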

Series [19] concerns HEK293. The series can be described thus: Effect on cell proliferation of human HEK293 cells expressing human PRL-3 at 50 uM after 1 to 9 days by MTT assay. The class given is functional, cell-based. The essentials: as §3
Series [20] deals with T1, Protein tyrosine phosphatase type IVA 3. The following applies: HEK293, 25 uM.
In series [21] the target is T4, Protein tyrosine phosphatase type IVA 1 (Homo sapiens) (UniProt Q93096).
T4 sequence (whole entry): T2 sequence (Q93096 whole entry)
The following applies: HEK293, 50 uM.

Series [22] concerns the target T5, Protein tyrosine phosphatase type IVA 2 (Homo sapiens) (UniProt Q12974).
T5 sequence (whole entry): T3 sequence (Q12974 whole entry)
The following applies: HEK293, 50 uM.

Series [23] concerns the target T1, Protein tyrosine phosphatase type IVA 3. The following applies: HEK293, 35 uM.
Series [24] shares this target. The following applies: HEK293, 12 uM. This is another data set of the same source.
In series [25] the test system is HEK293. The series can be described thus: Inhibition of cell proliferation of human HEK293 cells expressing empty vector at 20 uM after 1 to 9 days by MTT assay. As to conditions: hek293, 20 µM. It counts as cell-based. Summed up: as §3
The test system of series [26] is HEK293. The series can be described thus: Inhibition of cell proliferation of human HEK293 cells expressing human PRL-3 at 20 uM after 1 to 9 days by MTT assay. The class given is functional, cell-based. Summed up: as §3

In brackets after ≈: the same amount, converted by molar mass. Activity calls are given as the source filed them. No cut-off for these calls is given here.

As to `O=C(O)c1ccc[n+]2c([O-])c(-c3ccccc3)sc12`, the Selectivity index is 0.25 in the series listed under Homo sapiens [1], 0.25 in the series filed under Homo sapiens [2] and 0.1 in the series listed under Homo sapiens [3]. The Activity result in the series on HEK293 [4], with HEK293 [5] and with HEK293 [6] was “Non-toxic” each time. In addition, the solubility result in series [7] is “soluble”.

Consider `O=C1NC(=S)S/C1=C/c1ccc(-c2ccccc2C(=O)O)o1`, for which the figures for the Selectivity index in the series listed under Homo sapiens [1], in the series listed under Homo sapiens [2] and in the series filed under Homo sapiens [3] were 0.54, 0.34 and 0.22, respectively. For the same compound, the Activity entry with HEK293 [4] is “Non-toxic”. Moreover, the kinetic solubility in series [7] amounted to 335 µM (≈ 111 µg/mL). Besides, the 50% inhibitory concentration (IC50) in series [8] (read-out: IC50) was determined as 53 µM. For the same compound, the inhibition entry in series [9] is “inactive”.

For the compound `COc1cc(/C=C(\C#N)C(=O)OC(C)C)cc(Br)c1O`, the Selectivity index was 0.24 in the series listed under Homo sapiens [1], 0.08 in the series listed under Homo sapiens [2] and -0.29 in the series listed under Homo sapiens [3]. The 50% inhibitory concentration (IC50) in series [10] (read-out: IC50) turned out to be 56.7 µM; in series [11] (read-out: IC50) it was 69.4 µM; in series [8] (read-out: IC50), 69.4 µM. For the same compound, the Activity entry in the series with HEK293 [4], in the series with HEK293 [5] and with HEK293 [6] was “Non-toxic” each time. Further, the kinetic solubility in series [7] is 144 µM (≈ 49 µg/mL).

Regarding `CCOC(=O)/C(C#N)=C/c1cc(Br)c(O)c(Br)c1`, the Selectivity index in the series listed under Homo sapiens [1] was 0.44; in the series listed under Homo sapiens [2], 0.48; in the series listed under Homo sapiens [3], 0.24. Further, the IC50 in [10] (read-out: IC50) was found to be 89.1 µM; in series [11] (read-out: IC50) it was 109 µM; in series [8] (read-out: IC50) it was 109 µM. In addition, the Activity result with HEK293 [4], in the series on HEK293 [5] and with HEK293 [6] was “Toxic” in each case. The solubility entry in [7] was “soluble”.

Turning to `COC(=O)/C(C#N)=C/c1ccc(O)c(Br)c1`, the Drug uptake entry in series [12] and in series [13] was “Active” throughout.

Take `C=CCOC(=O)/C(C#N)=C/c1ccc(OC)cc1`: the IC50 result in series [10], in series [11] and in [8] was “Not Active” throughout.

For `C=CCOC(=O)/C(C#N)=C/c1ccc(O)c(Br)c1`, the Activity entry is “Non-toxic” in the series on HEK293 [4], “Non-toxic” in the series with HEK293 [5], “Non-toxic” in the series with HEK293 [6] and “Toxic” with HEK293 [14]. Moreover, in series [7], the kinetic solubility came to 311 µM (≈ 95.8 µg/mL).

For `C=CCOC(=O)/C(C#N)=C/c1cc(Br)c(O)c(OC)c1`, the inhibition entry in [15] and in [24] was “inactive” in each case. Further, the Drug uptake entry in series [12] is “Active”; in series [13] it was “Not Active”. The inhibition entry in [16], in series [17], in [20], in series [21], in [22] and in [23] was “Active” in each case. In [9], the inhibition entry is “Active”. Moreover, the Activity entry with HEK293 [4], in the series with HEK293 [18], in the series with HEK293 [5] and with HEK293 [6] was “Non-toxic” each time. Also, the result in the series with HEK293 [19] was inactive. The solubility (kinetic) in [7] turned out to be 138 µM (≈ 46.7 µg/mL).

For the compound `Nc1c[nH]c(=O)c2cc(-c3ccccc3)sc12`, the Activity result was “Toxic” with HEK293 [25], “Non-toxic” in the series with HEK293 [4], “Non-toxic” with HEK293 [5] and “Non-toxic” in the series on HEK293 [6]. In the series with HEK293 [26], the inhibition entry is “Active”. For the same compound, in series [7], the solubility result is on record as “soluble”.
